In ChEMBL document CHEMBL3588757, “Structure-based design, synthesis and biological testing of piperazine-linked bis-epipodophyllotoxin etoposide analogs” (Bioorg Med Chem, 2015):
Calls of active or inactive are those of the source. The rule behind the calls is not given here.

Tests used:
K562 [1] = experiment: Cytotoxicity against human K562 cells assessed as cell growth inhibition after 72 hrs by MTS assay; type: functional, cell-based; settings: K562, 72 h
[2] = Cytotoxicity against etoposide-resistant human K/VP.5 cells assessed as cell growth inhibition after 72 hrs by MTS assay; type: functional, cell-based; settings: K/VP.5, 72 h
Procedure, shortened: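 K/VP.5 cells are a K562-derived subline, 26-fold etoposide-resistant, with decreased topoisomerase IIα mRNA and protein. Cells were grown in suspension in αMEM with 10% fetal calf serum. Drugs were given from DMSO stocks, with final DMSO typically 0.4% or less. Read-out was MTS absorbance after 72 h. Typically nine concentrations were run in duplicate on two days. IC50 came from a four-parameter logistic fit.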

K562 [3] = experiment: Relative resistance, ratio of IC50 for etoposide-resistant human K/VP.5 cells to IC50 for human K562 cells; type: functional
[4] = target: DNA topoisomerase 2-alpha (Homo sapiens) (UniProt P11388); experiment: Inhibition of full-length human recombinant topoisomerase 2-alpha-mediated decatenation activity of kDNA by ethidium bromide based gel-assay
[5] = target: DNA topoisomerase 2-alpha (Homo sapiens) (UniProt P11388); experiment: Inhibition of full-length human recombinant topoisomerase 2-alpha mediated relaxation and cleavage of supercoiled pBR322 plasmid DNA to linear DNA by ethidium bromide staining based gel electrophoresis assay
Procedure, shortened: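 Recombinant full-length human topoisomerase IIα with supercoiled pBR322 DNA at 37 °C. Components mixed on ice before drug addition. Complexes trapped with SDS; products run on ethidium bromide gels. Linear DNA identified against a HindIII-linearized marker; repeated on three days.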

CCRF-CEM = experiment: Cytotoxicity against human CCRF-CEM cells assessed as cell growth at 10 uM; type: functional; settings: read-out: Activity
HL-60(TB) = experiment: Cytotoxicity against human HL-60(TB) cells assessed as cell growth at 10 uM; type: functional; settings: read-out: Activity
K562 [6] = experiment: Cytotoxicity against human K562 cells assessed as cell growth at 10 uM; type: functional; settings: read-out: Activity
MOLT-4 = experiment: Cytotoxicity against human MOLT4 cells assessed as cell growth at 10 uM; type: functional; settings: read-out: Activity
RPMI-8226 = experiment: Cytotoxicity against human RPMI8226 cells assessed as cell growth at 10 uM; type: functional; settings: read-out: Activity
SR = experiment: Cytotoxicity against human SR cells assessed as cell growth at 10 uM; type: functional; settings: read-out: Activity
A549 = experiment: Cytotoxicity against human A549/ATCC cells assessed as cell growth at 10 uM; type: functional; settings: read-out: Activity
HOP-62 = experiment: Cytotoxicity against human HOP62 cells assessed as cell growth at 10 uM; type: functional; settings: read-out: Activity
HOP-92 = experiment: Cytotoxicity against human HOP92 cells assessed as cell growth at 10 uM; type: functional; settings: read-out: Activity
NCI-H226 = experiment: Cytotoxicity against human NCI-H226 cells assessed as cell growth at 10 uM; type: functional; settings: read-out: Activity
NCI-H23 = experiment: Cytotoxicity against human NCI-H23 cells assessed as cell growth at 10 uM; type: functional; settings: read-out: Activity
NCI-H322M = experiment: Cytotoxicity against human NCI-H322M cells assessed as cell growth at 10 uM; type: functional; settings: read-out: Activity
NCI-H460 = experiment: Cytotoxicity against human NCI-H460 cells assessed as cell growth at 10 uM; type: functional; settings: read-out: Activity
COLO 205 = experiment: Cytotoxicity against human COLO205 cells assessed as cell growth at 10 uM; type: functional; settings: read-out: Activity
HCC 2998 = experiment: Cytotoxicity against human HCC2998 cells assessed as cell growth at 10 uM; type: functional; settings: read-out: Activity
HCT-116 = experiment: Cytotoxicity against human HCT116 cells assessed as cell growth at 10 uM; type: functional; settings: read-out: Activity
HCT-15 = experiment: Cytotoxicity against human HCT15 cells assessed as cell growth at 10 uM; type: functional; settings: read-out: Activity
HT-29 = experiment: Cytotoxicity against human HT-29 cells assessed as cell growth at 10 uM; type: functional; settings: read-out: Activity
KM12 = experiment: Cytotoxicity against human KM12 cells assessed as cell growth at 10 uM; type: functional; settings: read-out: Activity
SW-620 = experiment: Cytotoxicity against human SW620 cells assessed as cell growth at 10 uM; type: functional; settings: read-out: Activity
SF-268 = experiment: Cytotoxicity against human SF268 cells assessed as cell growth at 10 uM; type: functional; settings: read-out: Activity
SF-295 = experiment: Cytotoxicity against human SF295 cells assessed as cell growth at 10 uM; type: functional; settings: read-out: Activity
SF-539 = experiment: Cytotoxicity against human SF539 cells assessed as cell growth at 10 uM; type: functional; settings: read-out: Activity
SNB-19 = experiment: Cytotoxicity against human SNB19 cells assessed as cell growth at 10 uM; type: functional; settings: read-out: Activity
SNB-75 = experiment: Cytotoxicity against human SNB75 cells assessed as cell growth at 10 uM; type: functional; settings: read-out: Activity
U-251 = experiment: Cytotoxicity against human U251 cells assessed as cell growth at 10 uM; type: functional; settings: read-out: Activity
Malme-3M = experiment: Cytotoxicity against human MALME-3M cells assessed as cell growth at 10 uM; type: functional; settings: read-out: Activity
M14 = experiment: Cytotoxicity against human M14 cells assessed as cell growth at 10 uM; type: functional; settings: read-out: Activity
MDA-MB-435 = experiment: Cytotoxicity against human MDA-MB-435 cells assessed as cell growth at 10 uM; type: functional; settings: read-out: Activity
SK-MEL-2 = experiment: Cytotoxicity against human SK-MEL-2 cells assessed as cell growth at 10 uM; type: functional; settings: read-out: Activity
SK-MEL-28 = experiment: Cytotoxicity against human SK-MEL-28 cells assessed as cell growth at 10 uM; type: functional; settings: read-out: Activity
SK-MEL-5 = experiment: Cytotoxicity against human SK-MEL-5 cells assessed as cell growth at 10 uM; type: functional; settings: read-out: Activity
UACC-257 = experiment: Cytotoxicity against human UACC257 cells assessed as cell growth at 10 uM; type: functional; settings: read-out: Activity
UACC-62 = experiment: Cytotoxicity against human UACC62 cells assessed as cell growth at 10 uM; type: functional; settings: read-out: Activity
IGROV-1 = experiment: Cytotoxicity against human IGROV1 cells assessed as cell growth at 10 uM; type: functional; settings: read-out: Activity
OVCAR-3 = experiment: Cytotoxicity against human OVCAR3 cells assessed as cell growth at 10 uM; type: functional; settings: read-out: Activity
OVCAR-4 = experiment: Cytotoxicity against human OVCAR4 cells assessed as cell growth at 10 uM; type: functional; settings: read-out: Activity
OVCAR-5 = experiment: Cytotoxicity against human OVCAR5 cells assessed as cell growth at 10 uM; type: functional; settings: read-out: Activity
OVCAR-8 = experiment: Cytotoxicity against human OVCAR8 cells assessed as cell growth at 10 uM; type: functional; settings: read-out: Activity
[7] = Cytotoxicity against human NCI-ADR-RES cells assessed as cell growth at 10 uM; type: functional; settings: read-out: Activity
SK-OV-3 = experiment: Cytotoxicity against human SKOV3 cells assessed as cell growth at 10 uM; type: functional; settings: read-out: Activity
786-0 = experiment: Cytotoxicity against human 786-0 cells assessed as cell growth at 10 uM; type: functional; settings: read-out: Activity
A498 = experiment: Cytotoxicity against human A498 cells assessed as cell growth at 10 uM; type: functional; settings: read-out: Activity
ACHN = experiment: Cytotoxicity against human ACHN cells assessed as cell growth at 10 uM; type: functional; settings: read-out: Activity
CAKI-1 = experiment: Cytotoxicity against human Caki1 cells assessed as cell growth at 10 uM; type: functional; settings: read-out: Activity
RXF 393 = experiment: Cytotoxicity against human RXF393 cells assessed as cell growth at 10 uM; type: functional; settings: read-out: Activity
SN12C = experiment: Cytotoxicity against human SN12C cells assessed as cell growth at 10 uM; type: functional; settings: read-out: Activity
TK-10 = experiment: Cytotoxicity against human TK10 cells assessed as cell growth at 10 uM; type: functional; settings: read-out: Activity
UO-31 = experiment: Cytotoxicity against human UO31 cells assessed as cell growth at 10 uM; type: functional; settings: read-out: Activity
PC-3 = experiment: Cytotoxicity against human PC3 cells assessed as cell growth at 10 uM; type: functional; settings: read-out: Activity
DU-145 = experiment: Cytotoxicity against human DU145 cells assessed as cell growth at 10 uM; type: functional; settings: read-out: Activity
MCF7 = experiment: Cytotoxicity against human MCF7 cells assessed as cell growth at 10 uM; type: functional; settings: read-out: Activity
MDA-MB-231 = experiment: Cytotoxicity against human MDA-MB-231/ATCC cells assessed as cell growth at 10 uM; type: functional; settings: read-out: Activity
[8] = Cytotoxicity against human Hs578T cells assessed as cell growth at 10 uM; type: functional; settings: Hs-578T, read-out: Activity
BT-549 = experiment: Cytotoxicity against human BT549 cells assessed as cell growth at 10 uM; type: functional; settings: read-out: Activity
T47D = experiment: Cytotoxicity against human T47D cells assessed as cell growth at 10 uM; type: functional; settings: read-out: Activity
MDA-MB-468 = experiment: Cytotoxicity against human MDA-MB-468 cells assessed as cell growth at 10 uM; type: functional; settings: read-out: Activity

Sequence of DNA topoisomerase 2-alpha (Homo sapiens) (P11388 whole entry): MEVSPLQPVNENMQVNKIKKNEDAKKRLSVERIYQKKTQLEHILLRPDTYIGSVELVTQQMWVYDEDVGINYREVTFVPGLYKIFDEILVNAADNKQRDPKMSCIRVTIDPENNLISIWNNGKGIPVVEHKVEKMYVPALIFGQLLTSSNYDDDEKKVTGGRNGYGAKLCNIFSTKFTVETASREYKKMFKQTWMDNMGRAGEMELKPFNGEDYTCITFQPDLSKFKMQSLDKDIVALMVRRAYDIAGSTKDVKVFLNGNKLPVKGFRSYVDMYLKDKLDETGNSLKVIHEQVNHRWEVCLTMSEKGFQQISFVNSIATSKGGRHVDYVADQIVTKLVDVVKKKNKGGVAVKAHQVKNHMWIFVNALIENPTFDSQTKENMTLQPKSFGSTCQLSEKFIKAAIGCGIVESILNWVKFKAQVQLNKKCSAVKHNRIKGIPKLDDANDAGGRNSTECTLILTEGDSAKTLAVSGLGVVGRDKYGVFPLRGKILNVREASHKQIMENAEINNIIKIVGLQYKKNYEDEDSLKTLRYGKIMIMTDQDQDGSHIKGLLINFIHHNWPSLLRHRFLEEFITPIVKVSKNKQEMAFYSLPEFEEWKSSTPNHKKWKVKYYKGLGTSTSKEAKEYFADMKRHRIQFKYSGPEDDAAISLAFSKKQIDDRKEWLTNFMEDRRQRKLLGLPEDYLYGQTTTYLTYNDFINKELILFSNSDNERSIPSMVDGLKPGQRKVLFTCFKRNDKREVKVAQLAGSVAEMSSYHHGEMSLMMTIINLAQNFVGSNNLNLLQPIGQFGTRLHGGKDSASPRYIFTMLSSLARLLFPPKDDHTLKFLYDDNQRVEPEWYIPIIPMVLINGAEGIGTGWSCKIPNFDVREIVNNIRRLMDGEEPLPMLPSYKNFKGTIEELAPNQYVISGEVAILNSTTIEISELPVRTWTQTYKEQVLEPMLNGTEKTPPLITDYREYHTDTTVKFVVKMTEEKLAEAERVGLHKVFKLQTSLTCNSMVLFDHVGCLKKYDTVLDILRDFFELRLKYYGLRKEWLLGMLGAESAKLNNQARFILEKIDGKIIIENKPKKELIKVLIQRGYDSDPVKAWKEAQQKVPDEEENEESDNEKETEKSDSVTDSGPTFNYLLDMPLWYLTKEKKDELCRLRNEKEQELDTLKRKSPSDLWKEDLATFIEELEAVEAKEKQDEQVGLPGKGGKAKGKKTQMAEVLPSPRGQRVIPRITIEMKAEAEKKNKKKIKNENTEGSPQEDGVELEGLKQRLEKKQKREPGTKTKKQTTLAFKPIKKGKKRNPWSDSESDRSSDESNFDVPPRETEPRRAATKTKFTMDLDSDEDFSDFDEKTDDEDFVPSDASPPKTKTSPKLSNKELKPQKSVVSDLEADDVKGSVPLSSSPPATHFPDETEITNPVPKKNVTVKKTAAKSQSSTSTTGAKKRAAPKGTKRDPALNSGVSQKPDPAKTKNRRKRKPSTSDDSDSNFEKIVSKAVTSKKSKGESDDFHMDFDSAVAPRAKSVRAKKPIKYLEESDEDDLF

## COc1cc([C@@H]2c3cc4c(cc3[C@@H](NC(=O)CN3CCN(CCCN5CCN(CC(=O)N[C@@H]6c7cc8c(cc7[C@@H](c7cc(OC)c(O)c(OC)c7)[C@H]7C(=O)OC[C@@H]76)OCO8)CC5)CC3)[C@H]3COC(=O)[C@H]23)OCO4)cc(OC)c1O
K562 [1]
  IC50: 0.525 µM
[2]
  IC50: 7.5 µM
K562 [3]
  Ratio IC50: 14.2
[4]
  inhibition: Active
[5]
  Effect on topoisomerase 2-alpha DNA cleavage (qualitative): Dose-dependent effect
CCRF-CEM
  growth at 10 µM: 12.8%
HL-60(TB)
  growth at 10 µM: 26.7%
K562 [6]
  growth at 10 µM: 61.9%
MOLT-4
  growth at 10 µM: 10.9%
RPMI-8226
  growth at 10 µM: 63.4%
SR
  growth at 10 µM: 15.2%
A549
  growth at 10 µM: 47%
HOP-62
  growth at 10 µM: 75.9%
HOP-92
  growth at 10 µM: 65.7%
NCI-H226
  growth at 10 µM: 86%
NCI-H23
  growth at 10 µM: 84.2%
NCI-H322M
  growth at 10 µM: 104%
NCI-H460
  growth at 10 µM: 24.3%
COLO 205
  growth at 10 µM: 53.9%
HCC 2998
  growth at 10 µM: 97.8%
HCT-116
  growth at 10 µM: 64.6%
HCT-15
  growth at 10 µM: 98.6%
HT-29
  growth at 10 µM: 89.5%
KM12
  growth at 10 µM: 87.9%
SW-620
  growth at 10 µM: 54.9%
SF-268
  growth at 10 µM: 69.6%
SF-295
  growth at 10 µM: 94.5%
SF-539
  growth at 10 µM: 77.8%
SNB-19
  growth at 10 µM: 59.3%
SNB-75
  growth at 10 µM: 66.8%
U-251
  growth at 10 µM: 45.1%
Malme-3M
  growth at 10 µM: 68.1%
M14
  growth at 10 µM: 95.4%
MDA-MB-435
  growth at 10 µM: 88.6%
SK-MEL-2
  growth at 10 µM: 101%
SK-MEL-28
  growth at 10 µM: 85.9%
SK-MEL-5
  growth at 10 µM: 77.6%
UACC-257
  growth at 10 µM: 79.7%
UACC-62
  growth at 10 µM: 56.4%
IGROV-1
  growth at 10 µM: 71.8%
OVCAR-3
  growth at 10 µM: 98.2%
OVCAR-4
  growth at 10 µM: 95.6%
OVCAR-5
  growth at 10 µM: 102%
OVCAR-8
  growth at 10 µM: 95.5%
[7]
  growth at 10 µM: 103%
SK-OV-3
  growth at 10 µM: 96.7%
786-0
  growth at 10 µM: 95.9%
A498
  growth at 10 µM: 65%
ACHN
  growth at 10 µM: 92.5%
CAKI-1
  growth at 10 µM: 97%
RXF 393
  growth at 10 µM: 90.2%
SN12C
  growth at 10 µM: 57.8%
TK-10
  growth at 10 µM: 88.7%
UO-31
  growth at 10 µM: 93.1%
PC-3
  growth at 10 µM: 79.8%
DU-145
  growth at 10 µM: 83.5%
MCF7
  growth at 10 µM: 26%
MDA-MB-231
  growth at 10 µM: 93.9%
[8]
  growth at 10 µM: 95.2%
BT-549
  growth at 10 µM: 69.6%
T47D
  growth at 10 µM: 56.9%
MDA-MB-468
  growth at 10 µM: 93.8%
